High-throughput results (PubChem)
CHRM1 agonist = activates human CHRM1 receptor. actives 0.33% (n = 360,000). activation, % at 3 µM. CHO-K1 hM1, Fluo-8 calcium fluorescence, agonist mode; 0% DMSO, 100% acetylcholine EC100. P11229. AID 588814;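 active means activation above the run's mean compound activation plus 3 SD, cut at about 16% in these data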;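 further: peak over basal fluorescence ratio within a 140 s kinetic read after compound addition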
CHRM1 PAM = potentiates human M1 receptor response to acetylcholine; CHO-K1 hM1, Fluo-8 calcium fluorescence, ACh EC20; 0% = ACh EC20, 100% = maximal ACh; P11229; actives 0.088% (n = 360,000); activation, % at 3 µM; AID 588819; in the data active means activation above about 19%, passing the limit was not always enough
M5 antag = antagonists of human muscarinic M5 receptor (CHRM5) | actives 0.59% (n = 360,000) | CHO-hM5 cells, Fluo-8 calcium fluorescence, ACh EC80 | inhibition, % at 3 µM | P08912;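 active means inhibition above a per-plate cutoff, the mean of that plate's test compounds plus 3 SD, cut at about 27% in these data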;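 further: 0% = acetylcholine EC80 with DMSO and 100% = DMSO without agonist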
Target sequence (P08912 whole entry, looked up): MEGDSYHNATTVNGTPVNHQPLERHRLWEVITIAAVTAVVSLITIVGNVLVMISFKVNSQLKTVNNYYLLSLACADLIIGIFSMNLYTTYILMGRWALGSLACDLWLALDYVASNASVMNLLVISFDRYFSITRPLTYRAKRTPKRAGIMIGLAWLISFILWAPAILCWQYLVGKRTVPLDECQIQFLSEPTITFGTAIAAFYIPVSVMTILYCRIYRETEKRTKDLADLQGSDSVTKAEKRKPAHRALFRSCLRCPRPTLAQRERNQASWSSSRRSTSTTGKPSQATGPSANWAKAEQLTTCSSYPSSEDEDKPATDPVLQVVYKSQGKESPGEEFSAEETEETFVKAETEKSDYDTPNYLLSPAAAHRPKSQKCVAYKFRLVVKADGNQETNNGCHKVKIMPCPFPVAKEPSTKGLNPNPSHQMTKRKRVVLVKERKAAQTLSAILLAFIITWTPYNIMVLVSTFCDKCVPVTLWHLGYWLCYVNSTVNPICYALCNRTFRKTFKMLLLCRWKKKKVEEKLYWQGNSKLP
CHRM5 PAM = potentiates acetylcholine response at human M5 receptor; P08912; CHO-K1 hM5, Fluo-8 calcium, ACh EC20 PAM; 0% = ACh EC20, 100% = ACh EC100; activation, % at 3 µM; actives 0.3% (n = 360,000);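 active means activation above the run cutoff, the mean activation of all test compounds plus 3 SD, cut at about 18% in these data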
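Test system: CHO-K1 hM5 cells / Doses: single-point, 3 µM nominal / Times: Post-acetylcholine fluorescence recording 140 s / Technique: Fluo-8 calcium fluorescence / Measure: Max/basal fluorescence ratio as % of EC20–EC100 ACh window / Benchmarks: low control EC20 acetylcholine (0%), high control EC100 acetylcholine (100%) / Replicates: one well per compound, no replicates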
CHRM5 agonist = agonists of human muscarinic M5 receptor (CHRM5) | CHO-K1 hM5 cells, Fluo-8 calcium fluorescence; 0% DMSO wells, 100% maximal acetylcholine response | activation, % at 3 µM | actives 0.19% (n = 360,000);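 active means activation above the run's mean over test compounds plus 3 SD, cut at about 23% in these data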;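 further: signal is peak over basal fluorescence ratio across the kinetic read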
CHRM1 antagonist = human CHRM1 antagonism; P11229; CHO-K1 hM1, Fluo-8 calcium fluorescence, ACh EC80 antagonist; inhibition, % at 3 µM; actives 1.3% (n = 360,000); AID 588852;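 active means percent inhibition above its own plate's cutoff, namely the mean of that plate's compound wells plus 3 SD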;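 further: peak over basal fluorescence ratio during 140 s after agonist addition; 0% = ACh EC80 plus DMSO and 100% = DMSO alone without agonist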
An asterisk follows results filed as active; . = not tested or not shown. Compounds with a hit are over-represented: about 2.1% of the library has one in this group of screens.

SMILES	CHRM1 agonist	CHRM1 PAM	M5 antag	CHRM5 PAM	CHRM5 agonist	CHRM1 antagonist
CN1C[C@@H]2C(c3ccccc3)C3(c4cccnc4)CC2(C3)[C@H]1c1ccccc1 (some centres not stated)	-10.6	-34.0	31.1*	-40.6	-9.6	97.3*
C=CCN(c1ccccc1OC)S(=O)(=O)c1cccc(C(=O)NCC(c2ccc(OC)cc2)N2CCCC2)c1 (configuration not stated)	-8.5	-23.8	6.0	-1.8	-9.9	34.2*
CN(C)CCOc1ccc2ccccc2c1	-4.0	-2.7	2.1	-0.5	-2.8	5.3
COc1ccc([C@@H]2CC=C(C(=O)O)[C@H](c3ccccc3F)N2S(=O)(=O)c2ccccc2C)cc1	-4.9	8.1	-5.2	20.0*	4.4	-8.8
CCOC(=O)C1CCN(C2=C(NS(=O)(=O)c3ccc(Cl)cc3)C(=O)c3ccccc3C2=O)CC1	30.5*	-14.5	6.0	-10.8	10.4	11.8
CC1C(=O)N(Cc2cn(CCC3OCCCO3)nn2)CCS(=O)(=O)N1Cc1ccc(-c2ccc(Cl)c(Cl)c2)cc1 (configuration not stated)	1.1	-15.7	35.9*	-18.0	7.0	30.5*
CCCCCNC(=O)c1ccc(NC(=O)CC2SC(N3CCCC3)=NC2=O)cc1 (configuration not stated)	-5.0	3.6	0.1	0.2	-1.1	-11.5
COC(=O)c1nn(-c2ccc(OC)cc2)c(=O)cc1NN	-11.5	-18.9	1.2	-2.9	0.0	59.0*
CN(C)[C@@H]1CCC[C@@H]1OC(=O)C(c1ccccc1)c1ccccc1	-8.2	-25.5	9.3	-19.0	-8.8	31.0*
COCCC1CCCCN1C(=O)c1cc(COc2ccc(C)nc2)on1 (configuration not stated)	3.4	0.0	10.6	-8.6	3.6	2.7
O=C(NCCOc1ccccc1)c1cc(C(=O)NCCOc2ccccc2)cc([N+](=O)[O-])c1	3.1	-15.7	27.4*	-20.8	9.4	22.5
CN(C(=O)CSc1nc2ccc(Cl)cc2[nH]1)C1CCS(=O)(=O)C1 (configuration not stated)	4.9	11.7	-3.7	22.8*	1.0	6.2
COc1ccc2noc3c2c1C(=O)c1ccccc1-3	71.6*	-26.5	27.9*	-17.0	51.4*	21.7
CCCC(=O)c1ccc(N2CCN(C(=O)c3cccs3)CC2)c(F)c1	-3.4	-23.3	22.6	-19.3	5.2	42.4*
O=C(C1=C[C@H](c2coc3ccccc3c2=O)C[C@H](OCc2ccc(CO)cc2)O1)N1CCN(Cc2ccc3c(c2)OCO3)CC1	-6.0	-6.0	5.2	-6.8	-1.7	-3.3
O=S(=O)(c1ccc(F)cc1)N1CCc2ccccc21	-6.5	8.0	-1.2	0.6	-11.3	-14.4
O=C1c2cccc3cccc(c23)C(=O)N1CC1CCN(CC(O)COc2ccc3ccccc3c2)CC1 (configuration not stated)	1.0	-15.9	21.2	-19.5	-2.2	47.5*
CN(c1ccccc1)S(=O)(=O)c1cccc(NC(=O)c2ccc(Cl)c([N+](=O)[O-])c2)c1	-1.5	-17.6	33.6*	-37.6	2.7	37.3*
CC(SCc1ccccc1)C(=O)Nc1ccc(F)cc1 (configuration not stated)	-3.9	3.6	8.3	0.0	-0.2	0.8
CCOc1ccc(S(=O)(=O)Nc2cccc(C(=O)NCC(c3ccccc3)N(C)C)c2)cc1 (configuration not stated)	0.1	-18.6	11.2	-13.9	-2.8	23.6
CN(CC#CC1(O)c2ccccc2-c2ccccc21)Cc1ccccc1	-5.2	9.2	-2.9	1.4	-1.2	-1.8
CN1CCN(c2ccc(NC(=O)c3ccc(Oc4ccccc4)cc3)cc2)CC1	-10.0	-30.4	17.1	-17.2	-5.7	46.0*
COc1ccccc1OCCCN1CCC(C(O)(c2ccccc2)c2ccccc2)CC1	.	.	14.3	-24.5	-3.0	.
COc1ccc(CN2CCC(CO)(Cc3cccc(C(F)(F)F)c3)CC2)cc1Cn1cccn1	-1.5	-17.7	17.1	-14.9	-12.2	23.4*
